Measurements taken from ChEMBL document CHEMBL5712087, “Targeting bromodomain-containing protein 4 (BRD4) inhibits MYC expression in colorectal cancer cells” (Neoplasia, 2019).
Calls of active or inactive are those of the source. The calls are words filed in the database; no cut-off is given here.

Assays:
[1] = target: T1, Protein cereblon/Bromodomain-containing protein 4 (Homo sapiens) (UniProt O60885+Q96SW2); assay: PROTAC activity at BRD4/Cereblon in human LS174T cells assessed as BRD4 protein degradation at 100 to 1000 nM for 24 hrs by Western blot analysis; format: cell-based; conditions: dose 100-1000 nM
T1 sequence (Q96SW2 whole entry, looked up, other chains not shown): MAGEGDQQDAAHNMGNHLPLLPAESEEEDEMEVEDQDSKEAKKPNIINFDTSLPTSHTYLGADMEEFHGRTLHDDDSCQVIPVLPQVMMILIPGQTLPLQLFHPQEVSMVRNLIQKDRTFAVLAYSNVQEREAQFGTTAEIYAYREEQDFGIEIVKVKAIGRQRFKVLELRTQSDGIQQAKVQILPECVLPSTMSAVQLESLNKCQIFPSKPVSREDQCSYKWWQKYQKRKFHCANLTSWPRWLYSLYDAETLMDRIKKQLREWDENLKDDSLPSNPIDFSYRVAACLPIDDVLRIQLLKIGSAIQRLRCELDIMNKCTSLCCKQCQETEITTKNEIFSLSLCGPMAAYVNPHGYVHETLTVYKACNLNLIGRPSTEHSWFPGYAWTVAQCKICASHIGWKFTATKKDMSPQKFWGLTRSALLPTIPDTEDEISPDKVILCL
Method in brief: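 Cells treated 24 h across 1 nM–10 µM range (fibroblasts at 500/1000 nM). Immunoblot: RIPA lysate with 2.5 mmol/l DTT, 15 µg per lane on 10% SDS-PAGE, nitrocellulose, 5% milk block 1 h. BRD4 or MYC primary 1:1,000 overnight at 4 °C, HRP secondary 1:10,000 for 60 min; GAPDH/β-actin loading control; ECL detection.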

[2] = target: T1, Protein cereblon/Bromodomain-containing protein 4 (Homo sapiens); assay: PROTAC activity at BRD4/Cereblon in human HCT116 p53-/- cells assessed as decrease in BRD4 protein degradation at 5 to 10 uM for 24 hrs by Western blot analysis; format: cell-based; conditions: HCT-116, dose 5-10 µM
Method in brief: (§1)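 Eight CRC lines exposed 24 h to PROTAC at 5 or 10 µM (stocks 2 mM in DMSO, diluted in PBS or medium). Lysis in RIPA with protease/phosphatase inhibitors and 2.5 mmol/l DTT; 15 µg protein on 10% SDS-PAGE, semi-dry transfer to nitrocellulose. Anti-BRD4 or anti-MYC at 1:1,000 overnight at 4 °C; GAPDH or β-actin loading control; chemiluminescence.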

[3] = target: T1, Protein cereblon/Bromodomain-containing protein 4 (Homo sapiens); assay: PROTAC activity at BRD4/Cereblon in human SW480 cells assessed as decrease in BRD4 protein degradation at 5 to 10 uM for 24 hrs by Western blot analysis; format: cell-based; conditions: dose 5-10 µM; method in brief: as §1
[4] = target: T1, Protein cereblon/Bromodomain-containing protein 4 (Homo sapiens); assay: PROTAC activity at BRD4/Cereblon in human DLD-1 cells assessed as decrease in MYC protein expression at 5 to 10 uM for 24 hrs by Western blot analysis; format: cell-based; conditions: dose 5-10 µM; method in brief: as §1
[5] = target: T1, Protein cereblon/Bromodomain-containing protein 4 (Homo sapiens); assay: PROTAC activity at BRD4/Cereblon in human LS174T cells assessed as decrease in MYC protein expression at 5 to 10 uM for 24 hrs by Western blot analysis; format: cell-based; conditions: dose 5-10 µM; method in brief: as §1
[6] = target: T1, Protein cereblon/Bromodomain-containing protein 4 (Homo sapiens); assay: PROTAC activity at BRD4/Cereblon in human LS174T cells assessed as BRD4 protein degradation at 1 uM for 2 hrs by Immunofluorescence analysis
[7] = target: T2, von Hippel-Lindau disease tumor suppressor/Bromodomain-containing protein 4 (Homo sapiens) (UniProt O60885+P40337); assay: PROTAC activity at BRD4/VHL E3 ligase in human LS174T cells assessed as BRD4 protein degradation at 100 to 1000 nM for 24 hrs by Western blot analysis; format: cell-based; conditions: dose 100-1000 nM
T2 sequence (P40337 whole entry, looked up, other chains not shown): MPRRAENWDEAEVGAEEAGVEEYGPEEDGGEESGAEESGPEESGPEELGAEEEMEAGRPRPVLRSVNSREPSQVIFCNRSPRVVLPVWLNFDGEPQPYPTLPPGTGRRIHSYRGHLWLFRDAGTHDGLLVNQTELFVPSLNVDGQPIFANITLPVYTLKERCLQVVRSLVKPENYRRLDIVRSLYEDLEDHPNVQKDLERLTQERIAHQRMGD
Method in brief: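 LS174t cells (RPMI 1640, 10% FCS) were exposed to 1 nM–10 µM for 24 h. Lysates in RIPA with inhibitors and 2.5 mmol/l DTT; 15 µg protein was run on 10% SDS-PAGE and transferred to nitrocellulose. BRD4 or MYC primary antibodies were used at 1:1,000 overnight at 4 °C, HRP secondary 1:10,000, and GAPDH/β-actin as loading control. Detection was by chemiluminescence.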

[8] = target: T2, von Hippel-Lindau disease tumor suppressor/Bromodomain-containing protein 4 (Homo sapiens); assay: PROTAC activity at BRD4/VHL E3 ligase in human LS174T cells assessed as BRD4 mRNA level at 500 to 1000 nM for 24 hrs by RT-qPCR analysis; format: cell-based; conditions: dose 500-1000 nM
Method in brief: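 LS174t cells were treated for 24 h, then total RNA was Trizol-extracted from 10^6 cells and integrity-checked. 0.7 µg RNA was reverse transcribed and SYBR-type qPCR run for 40 cycles (95 °C 15 s, 60 °C 60 s), with melt-curve control. MYC or BRD4 mRNA was normalised to PPIA and ACTB by the ΔΔCq method. Experiments were run at least three times; mean ± SD.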

[9] = target: T2, von Hippel-Lindau disease tumor suppressor/Bromodomain-containing protein 4 (Homo sapiens); assay: PROTAC activity at BRD4/VHL E3 ligase in human LS174T cells assessed as BRD4 protein degradation at 250 nM for 2 hrs by Western blot analysis; format: cell-based
Method in brief: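 LS174t cells were exposed to PROTAC for 2 h. For washout, the PROTAC was removed by changing the culture medium and cells were harvested 22 h later. BRD4 was assessed by western blot (15 µg lysate, 10% SDS-PAGE, chemiluminescence), normalised against GAPDH/β-actin.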

[10] = target: T2, von Hippel-Lindau disease tumor suppressor/Bromodomain-containing protein 4 (Homo sapiens); assay: PROTAC activity at BRD4/VHL E3 ligase in human LS174T cells assessed as BRD4 protein degradation at 250 nM pretreated with VHL siRNA by Western blot analysis; format: cell-based
[11] = target: T2, von Hippel-Lindau disease tumor suppressor/Bromodomain-containing protein 4 (Homo sapiens); assay: PROTAC activity at BRD4/VHL E3 ligase in human fibroblast cells assessed as decrease in BRD4 protein degradation at 100 to 250 nM for 24 hrs by Western blot analysis; format: cell-based; conditions: dose 100-250 nM
Method in brief: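 Normal human dermal fibroblasts in 10% FCS medium were treated with 100 or 250 nM PROTAC. BRD4 and MYC protein were assessed by western blot (15 µg RIPA lysate, 10% SDS-PAGE, primary 1:1,000 overnight at 4 °C), with GAPDH/β-actin as loading control.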

[12] = target: T2, von Hippel-Lindau disease tumor suppressor/Bromodomain-containing protein 4 (Homo sapiens); assay: PROTAC activity at BRD4/VHL E3 ligase in human DLD-1 cells assessed as decrease in BRD4 protein degradation at 5 to 10 uM for 24 hrs by Western blot analysis; format: cell-based; conditions: dose 5-10 µM; method in brief: as §1
[13] = target: T2, von Hippel-Lindau disease tumor suppressor/Bromodomain-containing protein 4 (Homo sapiens); assay: PROTAC activity at BRD4/VHL E3 ligase in human HCT116 p53-/- cells assessed as decrease in BRD4 protein degradation at 5 to 10 uM for 24 hrs by Western blot analysis; format: cell-based; conditions: HCT-116, dose 5-10 µM; method in brief: as §1
[14] = target: T2, von Hippel-Lindau disease tumor suppressor/Bromodomain-containing protein 4 (Homo sapiens); assay: PROTAC activity at BRD4/VHL E3 ligase in human SW480 cells assessed as decrease in BRD4 protein degradation at 5 to 10 uM for 24 hrs by Western blot analysis; format: cell-based; conditions: dose 5-10 µM
Method in brief: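 Eight CRC lines, including LS174t (RPMI 1640) and SW480 (DMEM/HamsF12), all with 10% FCS, were treated with PROTAC at 5 and 10 µM. BRD4 and MYC proteins were detected by immunoblot (RIPA lysate, 15 µg, 10% gel, primary 1:1,000 overnight at 4 °C), with GAPDH/β-actin as loading control.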

[15] = target: T2, von Hippel-Lindau disease tumor suppressor/Bromodomain-containing protein 4 (Homo sapiens); assay: PROTAC activity at BRD4/VHL E3 ligase in human HT-29 cells assessed as decrease in MYC protein expression at 5 to 10 uM for 24 hrs by Western blot analysis; format: cell-based; conditions: dose 5-10 µM; method in brief: as §1
[16] = target: T2, von Hippel-Lindau disease tumor suppressor/Bromodomain-containing protein 4 (Homo sapiens); assay: PROTAC activity at BRD4/VHL E3 ligase in human LS174T dbet1 resistant cells assessed as MYC mRNA level at 500 to 1000 nM for 24 hrs by RT-qPCR analysis; format: cell-based; conditions: dose 500-1000 nM
Method in brief: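 Resistant LS174t cells were derived by four months' exposure to rising dBET1 concentrations, with outgrowing cells expanded. Resistant and parental cells were then treated and analysed for BRD4 and MYC protein by western blot (GAPDH/β-actin control) and for MYC mRNA by qPCR normalised to PPIA/ACTB (ΔΔCq).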

[17] = target: T2, von Hippel-Lindau disease tumor suppressor/Bromodomain-containing protein 4 (Homo sapiens); assay: PROTAC activity at BRD4/VHL E3 ligase in human LS174T cells assessed as BRD4 protein degradation at 1 µM for 2 hrs by Immunofluorescence analysis

| SMILES | Activity [1] | Activity [2] | Activity [3] | Activity [4] | Activity [5] | Activity [6] | Activity [7] | Activity [8] | Activity [9] | Activity [10] | Activity [11] | Activity [12] | Activity [13] | Activity [14] | Activity [15] | Activity [16] | Activity [17] |
| --- | --- | --- | --- | --- | --- | --- | --- | --- | --- | --- | --- | --- | --- | --- | --- | --- | --- |
| Cc1sc2c(c1C)C(c1ccc(Cl)cc1)=N[C@@H](CC(=O)NCCCCNC(=O)COc1cccc3c1C(=O)N(C1CCC(=O)NC1=O)C3=O)c1nnc(C)n1-2 (some centres not stated) | Dose-Dependent Effect | Active | inactive | Active | Active | Active | – | – | – | – | – | – | – | – | – | – | – |
| Cc1ncsc1-c1ccc(CNC(=O)[C@@H]2C[C@@H](O)CN2C(=O)[C@@H](NC(=O)COCCOCCOCCNC(=O)C[C@@H]2N=C(c3ccc(Cl)cc3)c3c(sc(C)c3C)-n3c(C)nnc32)C(C)(C)C)cc1 | – | – | – | – | – | – | Dose-Dependent Effect | inactive | Active | inactive | Active | inactive | Active | Active | Active | Active | Active |
